Experimental data reported in ChEMBL document CHEMBL4184148 (Bioorg Med Chem Lett, 2017).

Assays:
[1] = molecular target: Ribosomal protein S6 kinase alpha-1 (Homo sapiens) (UniProt Q15418); experiment: Binding affinity to wild-type human partial length C-terminal RSK1 kinase domain 2 (P360 to L681 residues) expressed in Escherichia coli BL21 at 1 uM by Kinomescan method relative to control
[2] = molecular target: Mitogen-activated protein kinase kinase kinase 14 (Homo sapiens) (UniProt Q99558); experiment: Binding affinity to wild-type human partial length NIK (L318 to P947 residues) expressed in HEK293 cells at 1 uM by Kinomescan method relative to control; type: cell-based
[3] = molecular target: RAC-gamma serine/threonine-protein kinase (Homo sapiens) (UniProt Q9Y243); experiment: Binding affinity to wild-type human partial length AKT3 expressed in Escherichia coli BL21 at 1 uM by Kinomescan method relative to control
Procedure, shortened: (§1)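 Kinome-wide competition binding panel run by an outside provider, with each compound tested at a single concentration. Activity is read against the kinase panel.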

[4] = molecular target: Serine/threonine-protein kinase TAO3 (Homo sapiens) (UniProt Q9H2K8); experiment: Binding affinity to wild-type human partial length TAOK3 (M1 to T316 residues) expressed in HEK293 cells at 1 uM by Kinomescan method relative to control; type: cell-based
[5] = molecular target: TRAF2 and NCK-interacting protein kinase (Homo sapiens) (UniProt Q9UKE5); experiment: Binding affinity to wild-type human partial length TNIK (D4 to K311 residues) expressed in Escherichia coli BL21 at 1 uM by Kinomescan method relative to control
[6] = molecular target: Testis-specific serine/threonine-protein kinase 3 (Homo sapiens) (UniProt Q96PN8); experiment: Binding affinity to wild-type human full length TSSK3 (M1 to T268 residues) expressed in HEK293 cells at 1 uM by Kinomescan method relative to control; type: cell-based; procedure, shortened: as §1
[7] = molecular target: Cyclin-dependent kinase 16 (Homo sapiens) (UniProt Q00536); experiment: Binding affinity to wild-type human partial length PCTK1 (G160 to A474 residues) expressed in HEK293 cells at 1 uM by Kinomescan method relative to control; type: cell-based
[8] = system: Fibroblast growth factor receptor 3 (Homo sapiens), P22607 [G697C]; experiment: Binding affinity to human partial length FGFR3 G697C mutant (R442 to S771 residues) expressed in Escherichia coli BL21 at 1 uM by Kinomescan method relative to control
[9] = molecular target: Wee1-like protein kinase 2 (Homo sapiens) (UniProt P0C1S8); experiment: Binding affinity to wild-type human partial length WEE2 (M204 to K492 residues) expressed in Escherichia coli BL21 at 1 uM by Kinomescan method relative to control
[10] = molecular target: Receptor-interacting serine/threonine-protein kinase 1 (Homo sapiens) (UniProt Q13546); experiment: Binding affinity to wild-type human partial length RIPK1 (M1 to K305 residues) expressed in Escherichia coli BL21 at 1 uM by Kinomescan method relative to control
[11] = system: ALK tyrosine kinase receptor (Homo sapiens), Q9UM73 [L1196M]; experiment: Binding affinity to […] human partial length ALK L1196M mutant (I1088 to E1409 residues) expressed in HEK293 cells at 1 uM by Kinomescan method relative to control; type: cell-based
[12] = molecular target: Atypical kinase COQ8B, mitochondrial (Homo sapiens) (UniProt Q96D53); experiment: Binding affinity to wild-type human full length ADCK4 (M1 to S544 residues) expressed in Escherichia coli BL21 at 1 uM by Kinomescan method relative to control
[13] = system: Receptor-type tyrosine-protein kinase FLT3 (Homo sapiens), P36888 [UNDEFINED MUTATION]; experiment: Binding affinity to human partial length FLT3 ITD/F691L double mutant expressed in Escherichia coli BL21 at 1 uM by Kinomescan method relative to control
[14] = molecular target: Serine/threonine-protein kinase 17B (Homo sapiens) (UniProt O94768); experiment: Binding affinity to wild-type human full length DRAK2 (M1 to C372 residues) expressed in Escherichia coli BL21 at 1 uM by Kinomescan method relative to control
Procedure, shortened: (§2)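 Run as one kinome-wide competition binding panel with each compound at a single fixed concentration. Results were plotted as a kinome-wide selectivity map.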

[15] = molecular target: Ephrin type-B receptor 3 (Homo sapiens) (UniProt P54753); experiment: Binding affinity to wild-type human partial length EPHB3 (Q599 to T928 residues) expressed in Escherichia coli BL21 at 1 uM by Kinomescan method relative to control
[16] = molecular target: Serine/threonine-protein kinase TBK1 (Homo sapiens) (UniProt Q9UHD2); experiment: Binding affinity to wild-type human full length TBK1 (M1 to L729 residues) expressed in HEK293 cells at 1 uM by Kinomescan method relative to control; type: cell-based
[17] = molecular target: Serine/threonine-protein kinase PAK 3 (Homo sapiens) (UniProt O75914); experiment: Binding affinity to wild-type human full length PAK3 (M1 to R544 residues) expressed in Escherichia coli BL21 at 1 uM by Kinomescan method relative to control; procedure, shortened: as §1
[18] = molecular target: Platelet-derived growth factor receptor beta (Homo sapiens) (UniProt P09619); experiment: Binding affinity to wild-type human partial length PDGFRB (V582 to Y1009 residues) expressed in Escherichia coli BL21 at 1 uM by Kinomescan method relative to control
[19] = molecular target: Megakaryocyte-associated tyrosine-protein kinase (Homo sapiens) (UniProt P42679); experiment: Binding affinity to wild-type human full length CTK (M43 to P508 residues) expressed in HEK293 cells at 1 uM by Kinomescan method relative to control; type: cell-based; procedure, shortened: as §2
[20] = molecular target: Interleukin-1 receptor-associated kinase 1 (Homo sapiens) (UniProt P51617); experiment: Binding affinity to wild-type human partial length IRAK1 (R194 to S712 residues) expressed in HEK293 cells at 1 uM by Kinomescan method relative to control; type: cell-based
[21] = molecular target: Tyrosine-protein kinase receptor UFO (Homo sapiens) (UniProt P30530); experiment: Binding affinity to wild-type human partial length AXL (R497 to Y821 residues) expressed in Escherichia coli BL21 at 1 uM by Kinomescan method relative to control
[22] = molecular target: Serine/threonine-protein kinase RIO3 (Homo sapiens) (UniProt O14730); experiment: Binding affinity to wild-type human full length RIOK3 (M1 to E519 residues) expressed in Escherichia coli BL21 at 1 uM by Kinomescan method relative to control; procedure, shortened: as §1
[23] = molecular target: Serine/threonine-protein kinase ULK2 (Homo sapiens) (UniProt Q8IYT8); experiment: Binding affinity to wild-type human partial length ULK2 (M1 to S301 residues) expressed in HEK293 cells at 1 uM by Kinomescan method relative to control; type: cell-based
[24] = molecular target: NUAK family SNF1-like kinase 2 (Homo sapiens) (UniProt Q9H093); experiment: Binding affinity to wild-type human partial length SNARK (P22 to A333 residues) expressed in HEK293 cells at 1 uM by Kinomescan method relative to control; type: cell-based
[25] = molecular target: Serine/threonine-protein kinase MARK1 (Homo sapiens) (UniProt Q9P0L2); experiment: Binding affinity to wild-type human partial length MARK1 (Q30 to T341 residues) expressed in Escherichia coli BL21 at 1 uM by Kinomescan method relative to control

Wee1-like protein kinase 2 (Homo sapiens), sequence (P0C1S8 whole entry, looked up, the tested form may be a part): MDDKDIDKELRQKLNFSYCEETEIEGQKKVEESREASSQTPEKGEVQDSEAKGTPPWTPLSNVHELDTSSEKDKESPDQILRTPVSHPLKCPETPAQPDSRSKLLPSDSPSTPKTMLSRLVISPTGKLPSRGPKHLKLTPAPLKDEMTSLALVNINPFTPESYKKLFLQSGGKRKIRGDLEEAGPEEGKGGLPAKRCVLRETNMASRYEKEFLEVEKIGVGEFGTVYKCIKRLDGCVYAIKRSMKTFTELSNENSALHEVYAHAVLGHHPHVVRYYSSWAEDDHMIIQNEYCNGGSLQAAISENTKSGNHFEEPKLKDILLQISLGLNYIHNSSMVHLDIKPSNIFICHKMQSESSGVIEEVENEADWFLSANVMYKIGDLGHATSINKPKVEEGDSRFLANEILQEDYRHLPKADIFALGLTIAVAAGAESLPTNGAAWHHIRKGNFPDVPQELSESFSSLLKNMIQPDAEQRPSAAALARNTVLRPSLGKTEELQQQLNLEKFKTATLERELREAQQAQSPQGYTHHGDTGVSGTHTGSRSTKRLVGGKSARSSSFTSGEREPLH
Receptor-interacting serine/threonine-protein kinase 1 (Homo sapiens), sequence (Q13546 whole entry, the tested form may be a part): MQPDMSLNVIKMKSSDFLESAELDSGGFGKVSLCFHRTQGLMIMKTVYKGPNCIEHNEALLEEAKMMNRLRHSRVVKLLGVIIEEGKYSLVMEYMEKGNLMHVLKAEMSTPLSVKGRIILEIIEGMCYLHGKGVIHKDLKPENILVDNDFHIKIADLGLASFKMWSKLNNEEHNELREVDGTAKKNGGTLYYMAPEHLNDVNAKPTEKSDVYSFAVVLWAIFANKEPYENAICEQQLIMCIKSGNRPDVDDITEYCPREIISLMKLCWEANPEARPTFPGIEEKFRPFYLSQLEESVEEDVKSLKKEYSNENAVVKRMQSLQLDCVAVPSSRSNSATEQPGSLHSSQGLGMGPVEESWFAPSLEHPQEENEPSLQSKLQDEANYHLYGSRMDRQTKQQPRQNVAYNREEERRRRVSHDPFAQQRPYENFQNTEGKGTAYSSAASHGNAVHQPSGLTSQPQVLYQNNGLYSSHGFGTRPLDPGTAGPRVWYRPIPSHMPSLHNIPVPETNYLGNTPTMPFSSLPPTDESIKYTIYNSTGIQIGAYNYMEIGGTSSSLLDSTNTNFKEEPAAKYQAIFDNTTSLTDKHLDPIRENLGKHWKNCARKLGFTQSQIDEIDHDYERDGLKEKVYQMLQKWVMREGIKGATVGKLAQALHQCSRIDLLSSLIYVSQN
Fibroblast growth factor receptor 3 (Homo sapiens), P22607 [G697C], sequence (P22607 whole entry G697C, the tested form may be a part): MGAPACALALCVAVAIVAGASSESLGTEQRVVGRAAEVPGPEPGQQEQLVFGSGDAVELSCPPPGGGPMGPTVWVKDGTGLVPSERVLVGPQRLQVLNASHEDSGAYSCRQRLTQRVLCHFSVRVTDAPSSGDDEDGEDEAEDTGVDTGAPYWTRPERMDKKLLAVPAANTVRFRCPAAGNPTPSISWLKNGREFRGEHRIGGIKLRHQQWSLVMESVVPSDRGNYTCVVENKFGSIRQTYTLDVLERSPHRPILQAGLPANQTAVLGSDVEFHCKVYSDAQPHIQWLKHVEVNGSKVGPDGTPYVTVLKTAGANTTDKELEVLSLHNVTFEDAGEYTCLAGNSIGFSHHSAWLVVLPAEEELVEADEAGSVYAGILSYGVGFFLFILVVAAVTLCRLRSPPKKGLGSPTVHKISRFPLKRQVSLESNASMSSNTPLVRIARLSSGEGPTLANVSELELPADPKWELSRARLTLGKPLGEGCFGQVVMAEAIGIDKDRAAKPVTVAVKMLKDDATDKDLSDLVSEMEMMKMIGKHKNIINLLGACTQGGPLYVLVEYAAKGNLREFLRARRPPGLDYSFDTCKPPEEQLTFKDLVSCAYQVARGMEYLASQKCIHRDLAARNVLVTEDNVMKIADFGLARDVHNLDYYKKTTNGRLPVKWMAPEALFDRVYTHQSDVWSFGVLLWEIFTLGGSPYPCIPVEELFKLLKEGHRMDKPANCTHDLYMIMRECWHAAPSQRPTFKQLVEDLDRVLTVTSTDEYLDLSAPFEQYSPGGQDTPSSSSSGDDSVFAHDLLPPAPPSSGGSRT
Serine/threonine-protein kinase 17B (Homo sapiens), sequence (O94768 whole entry, the tested form may be a part): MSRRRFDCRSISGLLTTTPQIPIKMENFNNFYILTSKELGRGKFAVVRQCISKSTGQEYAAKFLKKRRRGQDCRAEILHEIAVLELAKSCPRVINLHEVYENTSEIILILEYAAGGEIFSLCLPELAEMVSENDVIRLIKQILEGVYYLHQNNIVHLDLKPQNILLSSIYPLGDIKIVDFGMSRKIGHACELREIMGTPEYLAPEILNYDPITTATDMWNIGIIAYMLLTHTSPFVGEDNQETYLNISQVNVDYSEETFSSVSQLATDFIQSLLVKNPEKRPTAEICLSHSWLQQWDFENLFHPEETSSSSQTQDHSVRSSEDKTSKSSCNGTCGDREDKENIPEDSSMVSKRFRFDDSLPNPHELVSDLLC
Cyclin-dependent kinase 16 (Homo sapiens), sequence (Q00536 whole entry, the tested form may be a part): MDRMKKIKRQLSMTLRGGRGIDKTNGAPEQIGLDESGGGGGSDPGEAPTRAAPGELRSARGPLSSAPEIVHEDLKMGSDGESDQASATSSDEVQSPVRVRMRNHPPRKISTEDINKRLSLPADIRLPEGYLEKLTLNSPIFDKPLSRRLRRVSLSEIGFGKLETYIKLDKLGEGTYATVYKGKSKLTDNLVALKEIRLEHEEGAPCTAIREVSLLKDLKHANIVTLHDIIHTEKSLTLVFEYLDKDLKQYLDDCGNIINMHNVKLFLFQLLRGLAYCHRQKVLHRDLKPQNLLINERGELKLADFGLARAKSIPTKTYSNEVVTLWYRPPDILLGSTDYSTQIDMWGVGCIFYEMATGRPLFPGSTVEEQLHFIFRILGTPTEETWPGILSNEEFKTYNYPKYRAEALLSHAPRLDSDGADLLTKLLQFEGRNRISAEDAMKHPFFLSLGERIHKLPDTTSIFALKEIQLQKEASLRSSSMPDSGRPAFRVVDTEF
Serine/threonine-protein kinase PAK 3 (Homo sapiens), sequence (O75914 whole entry, looked up, the tested form may be a part): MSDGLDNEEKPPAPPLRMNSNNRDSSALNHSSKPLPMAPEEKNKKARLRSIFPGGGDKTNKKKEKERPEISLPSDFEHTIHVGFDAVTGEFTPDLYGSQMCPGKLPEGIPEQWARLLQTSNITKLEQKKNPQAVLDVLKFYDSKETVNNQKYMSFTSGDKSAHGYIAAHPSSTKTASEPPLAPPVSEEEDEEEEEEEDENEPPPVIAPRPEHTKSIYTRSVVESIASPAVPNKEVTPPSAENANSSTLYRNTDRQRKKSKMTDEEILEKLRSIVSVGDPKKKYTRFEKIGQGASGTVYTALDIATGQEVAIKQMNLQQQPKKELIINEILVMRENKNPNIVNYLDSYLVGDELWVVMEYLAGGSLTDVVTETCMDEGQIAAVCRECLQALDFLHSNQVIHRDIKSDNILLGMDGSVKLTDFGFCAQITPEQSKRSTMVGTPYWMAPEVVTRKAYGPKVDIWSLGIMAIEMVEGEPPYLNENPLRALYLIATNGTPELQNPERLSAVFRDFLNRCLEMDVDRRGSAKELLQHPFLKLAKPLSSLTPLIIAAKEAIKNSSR
Serine/threonine-protein kinase TAO3 (Homo sapiens), sequence (Q9H2K8 whole entry, the tested form may be a part): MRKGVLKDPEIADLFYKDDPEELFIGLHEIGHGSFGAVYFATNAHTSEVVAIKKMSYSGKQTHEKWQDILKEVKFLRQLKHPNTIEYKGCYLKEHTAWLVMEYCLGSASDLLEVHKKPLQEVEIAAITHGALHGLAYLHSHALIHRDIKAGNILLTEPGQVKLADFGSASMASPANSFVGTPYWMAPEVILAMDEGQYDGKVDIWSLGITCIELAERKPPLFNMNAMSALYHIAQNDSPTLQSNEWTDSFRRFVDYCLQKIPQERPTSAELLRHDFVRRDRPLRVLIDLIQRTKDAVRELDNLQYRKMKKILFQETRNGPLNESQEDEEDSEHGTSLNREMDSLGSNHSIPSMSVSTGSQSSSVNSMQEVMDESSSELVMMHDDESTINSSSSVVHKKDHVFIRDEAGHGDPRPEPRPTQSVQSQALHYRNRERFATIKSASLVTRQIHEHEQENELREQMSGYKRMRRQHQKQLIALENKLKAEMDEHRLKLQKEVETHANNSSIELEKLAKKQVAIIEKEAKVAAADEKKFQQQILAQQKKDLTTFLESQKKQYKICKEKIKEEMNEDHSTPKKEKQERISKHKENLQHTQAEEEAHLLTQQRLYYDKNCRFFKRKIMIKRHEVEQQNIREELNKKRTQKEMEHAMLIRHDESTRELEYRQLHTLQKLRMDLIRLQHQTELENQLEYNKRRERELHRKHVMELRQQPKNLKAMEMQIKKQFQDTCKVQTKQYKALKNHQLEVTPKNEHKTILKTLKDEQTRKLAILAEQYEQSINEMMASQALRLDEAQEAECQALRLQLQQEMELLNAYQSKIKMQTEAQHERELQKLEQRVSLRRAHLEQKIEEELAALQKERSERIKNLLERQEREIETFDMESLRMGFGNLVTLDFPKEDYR
Testis-specific serine/threonine-protein kinase 3 (Homo sapiens), sequence (Q96PN8 whole entry, the tested form may be a part): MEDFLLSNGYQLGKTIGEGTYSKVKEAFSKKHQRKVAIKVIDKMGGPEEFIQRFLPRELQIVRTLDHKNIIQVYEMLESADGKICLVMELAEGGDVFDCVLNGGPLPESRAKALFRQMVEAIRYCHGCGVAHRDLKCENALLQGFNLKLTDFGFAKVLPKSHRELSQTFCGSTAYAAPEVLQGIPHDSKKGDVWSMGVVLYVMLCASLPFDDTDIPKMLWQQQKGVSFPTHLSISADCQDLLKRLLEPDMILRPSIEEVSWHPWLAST

Structure (SMILES): CCC(=O)Nc1ccc(C(=O)Nc2ccc(Nc3ncc4c(n3)N(C)c3ccc(C)cc3C(=O)N4C)cc2)cc1
- Activity [1]: 99%
- Activity [2]: 100%
- Activity [3]: 100%
- Activity [4]: 92%
- Activity [5]: 100%
- Activity [6]: 59%
- Activity [7]: 74%
- Activity [8]: 95%
- Activity [9]: 97%
- Activity [10]: 86%
- Activity [11]: 96%
- Activity [12]: 100%
- Activity [13]: 68%
- Activity [14]: 100%
- Activity [15]: 88%
- Activity [16]: 74%
- Activity [17]: 55%
- Activity [18]: 84%
- Activity [19]: 95%
- Activity [20]: 90%
- Activity [21]: 87%
- Activity [22]: 84%
- Activity [23]: 82%
- Activity [24]: 65%
- Activity [25]: 85%

Structure (SMILES): C=CC(=O)Nc1ccc(C(=O)Nc2ccc(Nc3ncc4c(n3)N(C)c3ccc(C)cc3C(=O)N4C)cc2)cc1
- Activity [1]: 96%
- Activity [2]: 99%
- Activity [3]: 83%
- Activity [4]: 95%
- Activity [5]: 100%
- Activity [6]: 100%
- Activity [7]: 100%
- Activity [8]: 93%
- Activity [9]: 100%
- Activity [10]: 100%
- Activity [11]: 94%
- Activity [12]: 100%
- Activity [13]: 100%
- Activity [14]: 87%
- Activity [15]: 89%
- Activity [16]: 94%
- Activity [17]: 69%
- Activity [18]: 94%
- Activity [19]: 100%
- Activity [20]: 95%
- Activity [21]: 95%
- Activity [22]: 75%
- Activity [23]: 94%
- Activity [24]: 93%
- Activity [25]: 84%
